Measured values of several laboratories.
Effect on: cell growth or viability

O=C(Nc1cccc(Br)c1)c1cccc(S(=O)(=O)N2CCCCCC2)c1 — viability (OCI-Ly1; ATP luminescence; 1 µM, 5 days): 153%
Cc1n[nH]c2ccc3nc(-c4ccc(C(=O)NCCN(C)C)cc4F)c4c(c3c12)CCCCC4 — GI50 (K562; resazurin; 72 h): 2 µM
CCCCCCCCCCCCCCCCCCOc1ccccc1CC(=O)OCC[N+]1(C)CCOCC1 — inhibition (HOP-92; SRB; 10 µM): 55.8%
O=C(NCCN1CCCC1)c1ccc(-c2nc3ccc4[nH]ncc4c3c3c2CCCC3)c(F)c1 — GI50 (K562; resazurin; 72 h): 1.7 µM
O=C(Nc1ccc(-c2ccccc2)cc1)[C@H]1O[C@H](O[C@@H]2[C@@H](OCc3ccc4ccccc4c3)[C@H](O[C@H]3O[C@H](CNS(=O)(=O)O)[C@@H](OCc4ccc5ccccc5c4)C[C@H]3NS(=O)(=O)O)[C@@H](NS(=O)(=O)O)C[C@H]2NS(=O)(=O)O)[C@H](OCc2ccc3ccccc3c2)[C@@H](NS(=O)(=O)O)[C@@H]1OCc1ccc2ccccc2c1 — EC50 (4T1; CCK-8; 48 h): 12.5 µM
Cc1n[nH]c2ccc3nc(-c4ccc(C(=O)NCCN5CCCC5)cc4)c4c(c3c12)CCCC4 — GI50 (K562; resazurin; 72 h): 2.3 µM
O=C(NO)c1ccc(CC(=O)N(CCO)c2ccccc2)cc1 — viability (OCI-Ly1; ATP luminescence; 0.1 µM, 5 days): 94.6%
CCCCCCCCCCCCCCCCCCOc1ccccc1CC(=O)OCC[N+](CC)(CC)CC — inhibition (HOP-62; SRB; 10 µM): 59%
O=C(Nc1ccc(Cl)cc1)C1CCCN(C(=O)c2cc(C(F)(F)F)cc(C(F)(F)F)c2)C1 (racemic) — viability (OCI-Ly1; ATP luminescence; 0.1 µM, 5 days): 191%
CCCCCCCCCCCCCCCCCCOc1cccc(CC(=O)OCC[N+](C)(C)C)c1 — inhibition (HOP-62; SRB; 10 µM): 3.94%
NCCNC(=O)c1ccc(-c2nc3ccc4[nH]ncc4c3c3c2CCCC3)cc1 — GI50 (K562; resazurin; 72 h): 6.1 µM
CCCCCCCCCCCCCCCCCCOc1ccccc1CC(=O)OCC[N+](C)(C)C — inhibition (HOP-62; SRB; 10 µM): 95.1%
O=C(NCC1CC1)c1ccc(-c2nc3ccc4[nH]ncc4c3c3c2CCCC3)cc1 — GI50 (K562; resazurin; 72 h): > 10 µM
CCCCCCCCCCCCCCCCCCOc1cccc(CC(=O)OCC[N+]2(C)CCCC2)c1 — inhibition (HOP-62; SRB; 10 µM): 9.94%
COC(=O)CNC(=O)C(=O)OC — viability (OCI-Ly1; ATP luminescence; 0.5 µM, 5 days): 168%
